What was measured:
Type in all cases: functional
LOX IMVI = assay: Growth inhibition of human LOXIMVI cells after 48 hrs by sulforhodamine B assay
Outline: (§1)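 NCI 60-human-tumor-cell-line panel, with compounds tested over a 5-log dose range. Values are taken from dose-response curves as log10 molar concentrations: GI50 is 50% net growth inhibition, TGI is total growth inhibition, and LC50 is 50% net cell death.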

OVCAR-3 = assay: Growth inhibition of human OVCAR-3 cells after 48 hrs by sulforhodamine B assay; details: OVCAR-3, 48 h; outline: as §1
ACHN = assay: Growth inhibition of human ACHN cells after 48 hrs by sulforhodamine B assay
KM12 = assay: Growth inhibition of human KM12 cells after 48 hrs by sulforhodamine B assay; details: KM12, 48 h; outline: as §1
A498 = assay: Growth inhibition of human A498 cells after 48 hrs by sulforhodamine B assay; details: A498, 48 h; outline: as §1
NCI-H522 = assay: Growth inhibition of human NCI-H522 cells after 48 hrs by sulforhodamine B assay; details: NCI-H522, 48 h; outline: as §1
HCT-15 = assay: Growth inhibition of human HCT15 cells after 48 hrs by sulforhodamine B assay; details: HCT-15, 48 h; outline: as §1
CCRF-CEM = assay: Growth inhibition of human CCRF-CEM cells after 48 hrs by sulforhodamine B assay; outline: as §1
CAKI-1 = assay: Growth inhibition of human Caki1 cells after 48 hrs by sulforhodamine B assay; details: CAKI-1, 48 h; outline: as §1
SR = assay: Growth inhibition of human SR cells after 48 hrs by sulforhodamine B assay
Outline: (§2)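 Run in the NCI 60-human-tumour-cell-line panel, tested over a 5-log dose range. Dose–response curves gave three values per cell line, each as a log10 molar concentration: GI50 (50% inhibition of net cell growth), TGI (total inhibition of net growth) and LC50 (50% net cell death). The mean graph midpoint is the arithmetic mean over all lines, with insensitive lines entered at the highest concentration tested.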

K562 = assay: Growth inhibition of human K562 cells after 48 hrs by sulforhodamine B assay; details: K562, 48 h; outline: as §1
[1] = Growth inhibition of human Hs 578T cells after 48 hrs by sulforhodamine B assay; outline: as §1
SN12C = assay: Growth inhibition of human SN12C cells after 48 hrs by sulforhodamine B assay; outline: as §2
SK-MEL-2 = assay: Growth inhibition of human SK-MEL-2 cells after 48 hrs by sulforhodamine B assay; details: SK-MEL-2, 48 h; outline: as §1
Malme-3M = assay: Growth inhibition of human MALME-3M cells after 48 hrs by sulforhodamine B assay; outline: as §1
OVCAR-5 = assay: Growth inhibition of human OVCAR5 cells after 48 hrs by sulforhodamine B assay; details: OVCAR-5, 48 h; outline: as §1
NCI-H322M = assay: Growth inhibition of human NCI-H322M cells after 48 hrs by sulforhodamine B assay; outline: as §1
HL-60(TB) = assay: Growth inhibition of human HL-60(TB) cells after 48 hrs by sulforhodamine B assay; details: HL-60, 48 h
Outline: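 Tested only on compounds active in a three-line prescreen, in the NCI 60-human-tumour-cell-line panel over a 5-log dose range. Values come from dose–response curves as log10 molar GI50, the concentration inhibiting 50% net cell growth. Log10 TGI (total growth inhibition) and log10 LC50 (50% net cell death) were derived too. Mean graph midpoints include insensitive lines at the highest concentration tested.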

BT-549 = assay: Growth inhibition of human BT549 cells after 48 hrs by sulforhodamine B assay; details: BT-549, 48 h; outline: as §1
NCI/ADR-RES = assay: Growth inhibition of human NCI/ADR-RES cells after 48 hrs by sulforhodamine B assay; outline: as §1
HT-29 = assay: Growth inhibition of human HT-29 cells after 48 hrs by sulforhodamine B assay; details: HT-29, 48 h; outline: as §1
T47D = assay: Growth inhibition of human T47D cells after 48 hrs by sulforhodamine B assay; outline: as §2
HOP-62 = assay: Growth inhibition of human HOP62 cells after 48 hrs by sulforhodamine B assay; details: HOP-62, 48 h; outline: as §1
HOP-92 = assay: Growth inhibition of human HOP92 cells after 48 hrs by sulforhodamine B assay; details: HOP-92, 48 h; outline: as §1
EKVX = assay: Growth inhibition of human EKVX cells after 48 hrs by sulforhodamine B assay; outline: as §1
SNB-75 = assay: Growth inhibition of human SNB75 cells after 48 hrs by sulforhodamine B assay; details: SNB-75, 48 h; outline: as §2
UO-31 = assay: Growth inhibition of human UO31 cells after 48 hrs by sulforhodamine B assay; details: UO-31, 48 h; outline: as §2
786-0 = assay: Growth inhibition of human 786-0 cells after 48 hrs by sulforhodamine B assay; details: 786-0, 48 h; outline: as §1
[2] = read-out: pLC50 (the source's name) (converted)

COc1ccc(CNc2nc3cc(N)cc(N)c3nc2-c2ccccc2)cc1 gave a GI50 (LOX IMVI) of 13.5 µM, an LC50 (LOX IMVI) of 55 µM and a TGI (LOX IMVI; read-out: pTGI (converted)) of 27.5 µM. The GI50 (OVCAR-3) was 2.24 µM, the CC50 (OVCAR-3; [2]) was 38.9 µM and the TGI (OVCAR-3; read-out: pTGI (converted)) was 7.76 µM. The GI50 (ACHN) was 14.8 µM, the CC50 (ACHN; [2]) was 75.9 µM and the TGI (ACHN; read-out: pTGI (converted)) was 33.9 µM. The GI50 (KM12) was 13.2 µM, the LC50 (50% net cell kill) (KM12) was greater than 100 µM and the TGI (KM12; read-out: pTGI (converted)) was 26.3 µM. For the same compound, the GI50 (A498) was greater than 100 µM, the CC50 (A498; [2]) was greater than 100 µM and the TGI (A498; read-out: pTGI (converted)) was greater than 100 µM. It also gave a GI50 (NCI-H522) of 10 µM, an LC50 (NCI-H522) of 47.9 µM and a TGI (NCI-H522; read-out: pTGI (converted)) of 21.9 µM. For the same compound, the GI50 (HCT-15) was 15.8 µM, the LC50 (HCT-15) was 75.9 µM and the TGI (HCT-15; read-out: pTGI (converted)) was 34.7 µM. The GI50 (CCRF-CEM) was 3.39 µM, the LC50 (CCRF-CEM) was greater than 100 µM and the TGI (CCRF-CEM; read-out: pTGI (converted)) was 64.6 µM. The GI50 (CAKI-1) was 16.2 µM, the CC50 (CAKI-1; [2]) was 79.4 µM and the TGI (CAKI-1; read-out: pTGI (converted)) was 36.3 µM. It also gave a GI50 (SR) of 4.07 µM, an LC50 (concentration giving 50% net cell death) (SR) greater than 100 µM and a TGI (SR; read-out: pTGI (converted)) greater than 100 µM. The GI50 (K562) was 25.1 µM, the LC50 (K562) was greater than 100 µM and the TGI (K562; read-out: pTGI (converted)) was 97.7 µM. For the same compound, the GI50 [1] was 26.9 µM, the CC50 [1, 2] was greater than 100 µM and the TGI ([1]; read-out: pTGI (converted)) was greater than 100 µM. For the same compound, the GI50 (SN12C) was 17 µM, the CC50 (SN12C; [2]) was 69.2 µM and the TGI (SN12C; read-out: pTGI (converted)) was 34.7 µM. It also gave a GI50 (SK-MEL-2) of 14.8 µM, a CC50 (SK-MEL-2; [2]) of 57.5 µM and a TGI (SK-MEL-2; read-out: pTGI (converted)) of 28.8 µM. For the same compound, the GI50 (Malme-3M) was 10.7 µM, the CC50 (Malme-3M; [2]) was 47.9 µM and the TGI (Malme-3M; read-out: pTGI (converted)) was 22.4 µM. The GI50 (OVCAR-5) was 20.9 µM, the CC50 (OVCAR-5; [2]) was greater than 100 µM and the TGI (OVCAR-5; read-out: pTGI (converted)) was 45.7 µM. For the same compound, the GI50 (NCI-H322M) was 22.9 µM, the LC50 (NCI-H322M) was greater than 100 µM and the TGI (NCI-H322M; read-out: pTGI (converted)) was 52.5 µM. It also gave a GI50 (HL-60(TB)) of 13.5 µM, an LC50 (HL-60(TB)) greater than 100 µM and a TGI (HL-60(TB); read-out: pTGI (converted)) of 51.3 µM. It also gave a GI50 (BT-549) of 6.46 µM, a CC50 (BT-549; [2]) greater than 100 µM and a TGI (BT-549; read-out: pTGI (converted)) of 30.9 µM. For the same compound, the GI50 (NCI/ADR-RES) was 22.9 µM, the CC50 (NCI/ADR-RES; [2]) was greater than 100 µM and the TGI (NCI/ADR-RES; read-out: pTGI (converted)) was 83.2 µM. The GI50 (HT-29) was 24.5 µM, the LC50 (HT-29) was greater than 100 µM and the TGI (HT-29; read-out: pTGI (converted)) was 60.3 µM. It also gave a GI50 (T47D) of 2.82 µM, a CC50 (T47D; [2]) of 72.4 µM and a TGI (T47D; read-out: pTGI (converted)) of 11 µM. It also gave a GI50 (HOP-62) of 17.4 µM, an LC50 (HOP-62) of 69.2 µM and a TGI (HOP-62; read-out: pTGI (converted)) of 34.7 µM. The GI50 (HOP-92) was 12.9 µM, the LC50 (50% net cell death) (HOP-92) was greater than 100 µM and the TGI (HOP-92; read-out: pTGI (converted)) was 37.2 µM. It also gave a GI50 (EKVX) of 14.8 µM, an LC50 (50% net cell kill) (EKVX) of 53.7 µM and a TGI (EKVX; read-out: pTGI (converted)) of 28.2 µM. For the same compound, the LC50 (SNB-75) was 72.4 µM, the TGI (SNB-75; read-out: pTGI (converted)) was 30.2 µM and the GI50 (UO-31) was 11.5 µM. The CC50 (UO-31; [2]) was 72.4 µM, the TGI (UO-31; read-out: pTGI (converted)) was 28.8 µM and the GI50 (786-0) was 15.1 µM. The CC50 (786-0; [2]) was greater than 100 µM and the TGI (786-0; read-out: pTGI (converted)) was 41.7 µM.

Source: ChEMBL document CHEMBL1137710, “Synthesis and in vitro antitumor activity of new quinoxaline derivatives” (2009)
